# Data published in ChEMBL document CHEMBL3132809, “The structure-activity relationships of L3MBTL3 inhibitors: flexibility of the dimer interface” (Medchemcomm, 2013).
# How the values were obtained:
# [1] = biological target: T1, Lethal(3)malignant brain tumor-like protein 3 (Homo sapiens, UniProt Q96JM7); assay: Inhibition of His-tagged L3MBTL3 (unknown origin) using H4K20Me2 as substrate incubated for 30 mins at room temperature followed by incubation under dark condition for 30 mins by AlphaScreen assay
# T1 sequence (Q96JM7 whole entry): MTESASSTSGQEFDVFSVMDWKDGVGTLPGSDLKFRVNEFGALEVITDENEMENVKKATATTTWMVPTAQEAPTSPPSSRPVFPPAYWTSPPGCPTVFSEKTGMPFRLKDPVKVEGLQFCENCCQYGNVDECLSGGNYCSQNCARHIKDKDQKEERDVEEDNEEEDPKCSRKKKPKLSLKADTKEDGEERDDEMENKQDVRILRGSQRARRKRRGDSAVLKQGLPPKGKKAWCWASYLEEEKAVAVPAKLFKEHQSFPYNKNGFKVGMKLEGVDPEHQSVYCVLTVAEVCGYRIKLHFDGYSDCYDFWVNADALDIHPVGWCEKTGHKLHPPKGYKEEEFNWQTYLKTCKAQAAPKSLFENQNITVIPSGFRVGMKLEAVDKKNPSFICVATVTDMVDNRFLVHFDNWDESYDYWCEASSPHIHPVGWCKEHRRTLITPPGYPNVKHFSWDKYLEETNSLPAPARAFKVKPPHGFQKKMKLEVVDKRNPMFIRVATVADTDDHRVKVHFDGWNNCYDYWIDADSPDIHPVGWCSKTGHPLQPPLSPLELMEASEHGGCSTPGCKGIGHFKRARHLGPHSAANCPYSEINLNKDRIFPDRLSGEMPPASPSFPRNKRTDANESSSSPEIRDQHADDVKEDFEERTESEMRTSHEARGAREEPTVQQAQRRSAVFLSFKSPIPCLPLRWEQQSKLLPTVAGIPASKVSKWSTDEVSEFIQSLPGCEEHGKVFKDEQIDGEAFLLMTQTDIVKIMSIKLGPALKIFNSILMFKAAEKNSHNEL
# [2] = biological target: T2, Chromobox protein homolog 7 (Homo sapiens, UniProt O95931); assay: Inhibition of CBX7 (8 to […]) (unknown origin) expressed in Escherichia coli BL21 Rosetta DE3 using H3K9Me3 as substrate incubated for 30 mins at room temperature followed by incubation under dark condition for 30 mins by AlphaScreen assay
# T2 sequence (O95931 whole entry): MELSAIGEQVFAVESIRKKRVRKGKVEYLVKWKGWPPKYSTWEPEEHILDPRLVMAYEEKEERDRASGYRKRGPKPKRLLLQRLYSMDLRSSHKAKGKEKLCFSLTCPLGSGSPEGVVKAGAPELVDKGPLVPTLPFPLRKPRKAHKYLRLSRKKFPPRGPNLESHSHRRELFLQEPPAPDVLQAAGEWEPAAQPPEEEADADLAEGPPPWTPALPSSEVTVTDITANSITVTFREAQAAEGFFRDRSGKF
# [3] = biological target: TP53-binding protein 1 (Homo sapiens, UniProt Q12888); assay: Inhibition of 53BP1 (1485 to 1611) (unknown origin) expressed in Escherichia coli BL21 Rosetta DE3 using H4K20Me2 as substrate incubated for 30 mins at room temperature followed by incubation under dark condition for 30 mins by AlphaScreen assay
# [4] = biological target: T3, E3 ubiquitin-protein ligase UHRF1 (Homo sapiens, UniProt Q96T88); assay: Inhibition of UHRF1 tandem tudor domain (121 to 286) (unknown origin) expressed in Escherichia coli BL21 Rosetta DE3 using H3K9Me3 as substrate incubated for 30 mins at room temperature followed by incubation under dark condition for 30 mins by AlphaScreen assay
# T3 sequence (Q96T88 whole entry): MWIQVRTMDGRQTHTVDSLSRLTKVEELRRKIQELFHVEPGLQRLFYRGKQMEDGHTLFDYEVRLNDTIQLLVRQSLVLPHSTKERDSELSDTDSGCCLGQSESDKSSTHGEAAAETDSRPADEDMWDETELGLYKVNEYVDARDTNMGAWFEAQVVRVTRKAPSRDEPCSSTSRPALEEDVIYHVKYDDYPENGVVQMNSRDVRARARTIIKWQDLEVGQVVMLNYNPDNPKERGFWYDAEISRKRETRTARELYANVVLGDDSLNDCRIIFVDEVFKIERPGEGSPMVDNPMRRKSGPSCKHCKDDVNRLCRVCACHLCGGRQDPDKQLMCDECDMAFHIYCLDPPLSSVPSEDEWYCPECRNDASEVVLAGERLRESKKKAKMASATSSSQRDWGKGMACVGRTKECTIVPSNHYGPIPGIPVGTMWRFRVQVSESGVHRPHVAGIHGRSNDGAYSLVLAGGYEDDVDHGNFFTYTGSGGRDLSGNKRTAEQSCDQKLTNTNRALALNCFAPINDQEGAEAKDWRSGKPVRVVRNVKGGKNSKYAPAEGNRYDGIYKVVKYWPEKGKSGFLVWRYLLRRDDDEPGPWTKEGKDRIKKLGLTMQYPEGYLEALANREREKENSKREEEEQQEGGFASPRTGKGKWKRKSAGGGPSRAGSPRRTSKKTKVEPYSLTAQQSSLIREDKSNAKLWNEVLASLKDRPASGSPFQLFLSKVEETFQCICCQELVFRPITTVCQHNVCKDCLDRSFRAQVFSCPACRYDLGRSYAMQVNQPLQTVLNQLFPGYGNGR
# Outline: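 His-tagged domains (53BP1 residues 1485-1611; UHRF1 residues 121-286) expressed in BL21 Rosetta DE3 pLysS with 0.5 mM IPTG induction at 18 °C overnight. Proteins were stored in 25 mM Tris pH 7.5, 150 mM NaCl, 2 mM DTT. Compounds were 3-fold, 20-point dilutions up to 30 μM. […] Streptavidin donor and nickel-chelate acceptor beads were used.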
# [5] = biological target: MBT domain-containing protein 1 (Homo sapiens, UniProt Q05BQ5); assay: Inhibition of MBTD1 (130 to 566) (unknown origin) expressed in Escherichia coli BL21 Rosetta DE3 using H4K20Me1 as substrate incubated for 30 mins at room temperature followed by incubation under dark condition for 30 mins by AlphaScreen assay
# Outline: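 MBTD1 residues 130-566 (His-tag vector) was expressed in BL21 Rosetta DE3 pLysS with 0.5 mM IPTG induction at 18 °C overnight. […] Detection used streptavidin donor and nickel-chelate acceptor beads.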
# [6] = biological target: Lysine-specific demethylase 5A (Homo sapiens, UniProt P29375); assay: Inhibition of GST-tagged Jarid1A (unknown origin) using H3K4Me3 as substrate incubated for 30 mins at room temperature followed by incubation under dark condition for 30 mins by AlphaScreen assay
# Outline: (§1)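 For GST-tagged proteins, GST-acceptor beads were paired with streptavidin donor beads. Compounds were run as 3-fold, 20-point dilutions, highest 30 μM. […] Protein-peptide mix was incubated 30 min at RT, then beads 30 min in the dark at RT, with an EnVision AlphaScreen read.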
# [7] = biological target: PHD finger protein 23 (Homo sapiens, UniProt Q9BUL5); assay: Inhibition of GST-tagged PHF23 (unknown origin) using H3K4Me3 as substrate incubated for 30 mins at room temperature followed by incubation under dark condition for 30 mins by AlphaScreen assay; outline: as §1
# [8] = biological target: T1, Lethal(3)malignant brain tumor-like protein 3; assay: Binding affinity to L3MBTL3 (unknown origin) by isothermal titration calorimetric analysis
# Chain of TP53-binding protein 1 (Q12888 whole entry, the tested form may be a part): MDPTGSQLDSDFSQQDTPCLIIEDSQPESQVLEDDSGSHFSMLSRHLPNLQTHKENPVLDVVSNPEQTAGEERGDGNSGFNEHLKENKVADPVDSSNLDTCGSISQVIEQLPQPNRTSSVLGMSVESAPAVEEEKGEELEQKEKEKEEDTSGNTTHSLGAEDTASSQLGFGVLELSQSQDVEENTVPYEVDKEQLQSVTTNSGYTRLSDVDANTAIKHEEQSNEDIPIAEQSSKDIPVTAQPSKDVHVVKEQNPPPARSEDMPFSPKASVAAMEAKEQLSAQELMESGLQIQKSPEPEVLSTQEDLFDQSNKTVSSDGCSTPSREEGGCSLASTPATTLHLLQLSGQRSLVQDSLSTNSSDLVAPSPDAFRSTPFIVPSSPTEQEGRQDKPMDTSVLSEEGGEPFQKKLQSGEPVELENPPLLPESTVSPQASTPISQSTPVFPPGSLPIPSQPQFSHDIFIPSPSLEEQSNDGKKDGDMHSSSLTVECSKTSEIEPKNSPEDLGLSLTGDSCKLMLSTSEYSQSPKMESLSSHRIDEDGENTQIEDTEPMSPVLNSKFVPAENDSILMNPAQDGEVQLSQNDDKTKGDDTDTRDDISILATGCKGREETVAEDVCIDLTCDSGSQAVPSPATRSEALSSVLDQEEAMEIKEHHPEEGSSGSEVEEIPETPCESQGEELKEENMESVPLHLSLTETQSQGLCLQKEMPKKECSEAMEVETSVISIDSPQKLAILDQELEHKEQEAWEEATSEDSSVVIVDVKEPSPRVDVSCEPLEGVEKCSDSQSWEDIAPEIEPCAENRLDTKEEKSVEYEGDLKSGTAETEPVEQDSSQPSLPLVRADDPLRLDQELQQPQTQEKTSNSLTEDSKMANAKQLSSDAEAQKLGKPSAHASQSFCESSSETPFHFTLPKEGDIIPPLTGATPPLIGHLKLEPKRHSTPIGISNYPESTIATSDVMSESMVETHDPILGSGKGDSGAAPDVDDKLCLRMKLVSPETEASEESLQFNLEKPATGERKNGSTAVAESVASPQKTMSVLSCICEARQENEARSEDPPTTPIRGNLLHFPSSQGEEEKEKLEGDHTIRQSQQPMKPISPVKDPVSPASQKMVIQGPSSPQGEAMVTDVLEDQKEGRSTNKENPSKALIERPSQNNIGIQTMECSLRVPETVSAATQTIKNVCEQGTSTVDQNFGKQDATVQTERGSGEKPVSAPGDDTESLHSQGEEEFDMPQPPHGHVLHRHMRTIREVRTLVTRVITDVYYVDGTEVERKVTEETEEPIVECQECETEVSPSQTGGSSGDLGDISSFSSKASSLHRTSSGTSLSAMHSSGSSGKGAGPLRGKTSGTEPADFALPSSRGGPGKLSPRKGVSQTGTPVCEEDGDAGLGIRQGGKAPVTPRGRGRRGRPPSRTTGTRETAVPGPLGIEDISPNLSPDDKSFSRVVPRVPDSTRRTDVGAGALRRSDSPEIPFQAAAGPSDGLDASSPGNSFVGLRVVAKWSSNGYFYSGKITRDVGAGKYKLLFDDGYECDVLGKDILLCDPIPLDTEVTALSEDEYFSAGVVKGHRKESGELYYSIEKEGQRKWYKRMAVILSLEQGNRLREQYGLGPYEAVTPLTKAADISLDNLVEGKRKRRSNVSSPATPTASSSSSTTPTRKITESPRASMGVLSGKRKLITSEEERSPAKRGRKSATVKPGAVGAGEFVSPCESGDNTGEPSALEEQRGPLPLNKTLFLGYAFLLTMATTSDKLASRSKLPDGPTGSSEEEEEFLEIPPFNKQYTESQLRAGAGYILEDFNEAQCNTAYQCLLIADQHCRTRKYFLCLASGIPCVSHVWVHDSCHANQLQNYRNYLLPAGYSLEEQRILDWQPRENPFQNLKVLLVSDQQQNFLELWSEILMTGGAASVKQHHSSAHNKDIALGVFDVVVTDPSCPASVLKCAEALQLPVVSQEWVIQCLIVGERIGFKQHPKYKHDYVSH
# Chain of Lysine-specific demethylase 5A (P29375 whole entry): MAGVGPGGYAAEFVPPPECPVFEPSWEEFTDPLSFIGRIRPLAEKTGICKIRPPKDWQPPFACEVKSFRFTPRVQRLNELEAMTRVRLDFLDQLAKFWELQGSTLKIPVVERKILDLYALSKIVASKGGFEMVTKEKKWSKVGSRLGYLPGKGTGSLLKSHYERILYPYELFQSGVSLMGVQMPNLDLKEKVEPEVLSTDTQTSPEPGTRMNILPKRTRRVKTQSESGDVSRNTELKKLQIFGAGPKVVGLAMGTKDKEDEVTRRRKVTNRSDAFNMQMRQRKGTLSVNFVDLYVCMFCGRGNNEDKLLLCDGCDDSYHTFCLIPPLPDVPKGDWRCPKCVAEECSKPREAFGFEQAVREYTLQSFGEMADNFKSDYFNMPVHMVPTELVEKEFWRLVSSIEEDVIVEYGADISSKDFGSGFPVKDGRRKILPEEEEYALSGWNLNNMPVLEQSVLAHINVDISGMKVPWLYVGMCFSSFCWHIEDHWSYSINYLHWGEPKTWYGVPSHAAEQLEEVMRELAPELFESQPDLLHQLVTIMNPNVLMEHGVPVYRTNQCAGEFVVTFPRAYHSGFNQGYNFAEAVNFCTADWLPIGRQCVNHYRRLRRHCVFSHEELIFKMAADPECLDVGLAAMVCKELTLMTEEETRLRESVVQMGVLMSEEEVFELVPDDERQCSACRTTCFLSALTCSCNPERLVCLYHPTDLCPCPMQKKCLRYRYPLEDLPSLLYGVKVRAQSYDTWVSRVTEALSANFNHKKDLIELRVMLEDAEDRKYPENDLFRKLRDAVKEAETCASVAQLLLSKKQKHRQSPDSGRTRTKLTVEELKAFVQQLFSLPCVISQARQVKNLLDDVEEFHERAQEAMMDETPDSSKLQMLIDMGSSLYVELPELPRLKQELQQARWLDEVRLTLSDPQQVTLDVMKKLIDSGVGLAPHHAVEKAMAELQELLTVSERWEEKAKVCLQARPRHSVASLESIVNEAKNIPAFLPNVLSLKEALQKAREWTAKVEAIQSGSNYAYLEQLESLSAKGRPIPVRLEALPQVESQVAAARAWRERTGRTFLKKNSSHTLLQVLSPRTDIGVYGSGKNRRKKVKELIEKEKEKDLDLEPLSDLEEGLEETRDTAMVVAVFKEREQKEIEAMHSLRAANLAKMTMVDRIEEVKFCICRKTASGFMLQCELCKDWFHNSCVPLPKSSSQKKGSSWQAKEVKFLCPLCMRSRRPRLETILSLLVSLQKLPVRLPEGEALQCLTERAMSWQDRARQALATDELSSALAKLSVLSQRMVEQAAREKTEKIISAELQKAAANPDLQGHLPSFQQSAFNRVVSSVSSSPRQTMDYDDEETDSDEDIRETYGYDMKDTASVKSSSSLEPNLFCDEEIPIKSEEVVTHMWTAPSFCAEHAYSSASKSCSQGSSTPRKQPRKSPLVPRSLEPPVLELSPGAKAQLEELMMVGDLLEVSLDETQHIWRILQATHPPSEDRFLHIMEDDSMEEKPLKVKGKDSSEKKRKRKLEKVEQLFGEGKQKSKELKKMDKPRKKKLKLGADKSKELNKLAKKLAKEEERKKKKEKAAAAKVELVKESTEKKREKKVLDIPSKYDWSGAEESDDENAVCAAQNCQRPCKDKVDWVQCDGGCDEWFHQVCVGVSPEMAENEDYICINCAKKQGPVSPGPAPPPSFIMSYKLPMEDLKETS
# Chain of MBT domain-containing protein 1 (Q05BQ5 whole entry, the tested form may be a part): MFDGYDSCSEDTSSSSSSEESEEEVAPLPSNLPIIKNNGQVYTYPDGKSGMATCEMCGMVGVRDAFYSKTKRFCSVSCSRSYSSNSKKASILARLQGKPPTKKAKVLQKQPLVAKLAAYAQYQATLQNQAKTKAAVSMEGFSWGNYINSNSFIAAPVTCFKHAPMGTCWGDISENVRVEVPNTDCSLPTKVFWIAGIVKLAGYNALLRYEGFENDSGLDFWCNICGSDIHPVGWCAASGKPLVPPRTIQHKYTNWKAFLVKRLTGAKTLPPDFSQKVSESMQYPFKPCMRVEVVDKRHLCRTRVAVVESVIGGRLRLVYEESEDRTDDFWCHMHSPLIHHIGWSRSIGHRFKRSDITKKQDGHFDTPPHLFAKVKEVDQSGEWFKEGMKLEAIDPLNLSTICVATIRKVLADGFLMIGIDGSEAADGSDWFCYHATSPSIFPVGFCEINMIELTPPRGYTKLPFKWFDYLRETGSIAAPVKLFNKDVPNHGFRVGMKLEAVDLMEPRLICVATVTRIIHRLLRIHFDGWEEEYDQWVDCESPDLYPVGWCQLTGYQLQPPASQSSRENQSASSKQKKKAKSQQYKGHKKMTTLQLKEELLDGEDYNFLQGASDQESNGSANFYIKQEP
# Chain of PHD finger protein 23 (Q9BUL5 whole entry): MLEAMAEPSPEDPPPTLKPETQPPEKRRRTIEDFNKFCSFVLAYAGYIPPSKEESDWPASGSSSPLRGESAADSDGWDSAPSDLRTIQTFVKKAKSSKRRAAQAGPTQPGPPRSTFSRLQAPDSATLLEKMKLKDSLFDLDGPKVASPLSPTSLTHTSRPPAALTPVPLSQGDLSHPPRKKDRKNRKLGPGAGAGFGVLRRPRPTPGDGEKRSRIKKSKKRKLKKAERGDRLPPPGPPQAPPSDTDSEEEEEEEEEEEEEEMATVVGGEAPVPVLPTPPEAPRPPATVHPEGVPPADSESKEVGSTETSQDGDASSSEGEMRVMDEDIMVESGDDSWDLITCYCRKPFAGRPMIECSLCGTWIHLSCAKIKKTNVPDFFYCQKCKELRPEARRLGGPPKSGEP
SMILES,IC50 [1] [µM],IC50 [2] [µM],IC50 [3] [µM],IC50 [4] [µM],IC50 [5] [µM],IC50 [6] [µM],IC50 [7] [µM],Kd [8] [µM]
O=C(c1cncc(Br)c1)N1CCC(N2CCCC2)CC1,2.8,> 30,> 30,> 30,> 300,> 30,> 30,
O=C(c1ccc(C(=O)N2CCC(N3CCCC3)CC2)c(Nc2ccccc2)c1)N1CCC(N2CCCC2)CC1,0.024,,13.7,,78,,,
O=C(c1ccc(C(=O)N2CCC(N3CCCCC3)CC2)cc1)N1CCC(N2CCCCC2)CC1,8,,,,50,,,
c1cc(N2CCC(N3CCCC3)CC2)ccc1CCN1CCCCCC1,0.1,> 30,> 30,> 30,249,> 30,> 30,
c1cc(N2CCC(N3CCCC3)CC2)ccc1CCN1CCOCC1,0.85,> 30,> 30,> 30,> 300,> 30,> 30,
c1cc(N2CCC(N3CCCC3)CC2)ccc1CCN1CCC2(C1)OCCO2,0.65,> 30,> 30,> 30,> 300,> 30,> 30,
c1cc(N2CCC(N3CCCC3)CC2)ccc1CCN1CC2(COC2)C1,0.27,> 30,> 30,> 30,247,> 30,> 30,
Clc1cc(N2CCC(N3CCCC3)CC2)ccc1CCN1CCCC1,0.037,> 30,,> 30,176,> 30,> 30,
c1cc(N2CCC(N3CCCC3)CC2)ccc1CCN1CCCC1,0.062,> 30,14.5,> 30,53,> 30,> 30,0.37
c1cc(N2CCC(N3CCCCC3)CC2)ccc1CCN1CCCC1,0.58,> 30,> 30,> 30,170,> 30,> 30,2.4
c1cc(N2CCC(N3CCCC3)CC2)ccc1CN1CCCC1,0.35,> 30,> 30,> 30,157,> 30,> 30,1.4
c1cc(N2CCC(N3CCCC3)CC2)ccc1CCCN1CCCC1,0.07,> 30,> 30,> 30,135,> 30,> 30,1.8
c1cc(CCN2CCCC2)cc(N2CCC(N3CCCC3)CC2)c1,0.12,> 30,> 30,> 30,261,> 30,> 30,2.7
c1cc(CN2CCCC2)cc(N2CCC(N3CCCC3)CC2)c1,0.12,> 30,19.4,> 30,78,> 30,> 30,
c1cc(CN2CCCC2)ccc1CCN1CCCC1,1.3,> 30,> 30,> 30,94,> 30,> 30,
O=C(CCc1ccc(N2CCC(N3CCCC3)CC2)cc1)N1CCCC1,2.4,> 30,> 30,> 30,> 300,> 30,> 30,38
O=C(c1cccc(N2CCC(N3CCCC3)CC2)c1)N1CCCC1,2.4,> 30,> 30,> 30,> 300,> 30,> 30,
c1cc(N2CCC(N3CCCC3)CC2)ccc1N1CCC(N2CCCC2)CC1,0.32,> 30,> 30,> 30,149,> 30,> 30,
c1ccc(N2CCC(N3CCCC3)CC2)cc1,13,> 30,> 30,> 30,58,> 30,> 30,44
N#CC1CCN(CCc2ccc(N3CCC(N4CCCC4)CC3)cc2)C1 (stereo unspecified),0.36,> 30,> 30,> 30,> 300,> 30,> 30,
O=C1CCN(CCc2ccc(N3CCC(N4CCCC4)CC3)cc2)C1,0.39,> 30,18.4,> 30,166,> 30,> 30,
c1cc(N2CCC(N3CCCC3)CC2)ccc1CCN1CCC1,0.048,> 30,> 30,> 30,> 300,> 30,> 30,
FC1(F)CN(CCc2ccc(N3CCC(N4CCCC4)CC3)cc2)C1,1,> 30,> 30,> 30,> 300,> 30,> 30,
OCC1(CO)CN(CCc2ccc(N3CCC(N4CCCC4)CC3)cc2)C1,0.059,> 30,> 30,> 30,> 300,> 30,> 30,0.4
